Measured values from ChEMBL document CHEMBL1145790, “Optimization of a tertiary alcohol series of phosphodiesterase-4 (PDE4) inhibitors: structure-activity relationship related to PDE4 inhibition and human ether-a-go-go related gene potassium channel binding affinity” (J Med Chem, 2003).

How the values were obtained:
[1] = In vitro inhibition of […] induced TNF-alpha production in human whole blood (HWB); type: functional, tissue-based
[2] = biological target: 3',5'-cyclic-AMP phosphodiesterase 4A (Homo sapiens, UniProt P27815); assay: In vitro inhibitory activity was determined against human Phosphodiesterase 4 isoform using a construct representing the common region of spliced variants expressed as a GST-fusion protein in Sf 9 cells; type: cell-based
3',5'-cyclic-AMP phosphodiesterase 4A, sequence (P27815 whole entry, looked up, stated change not applied, the tested form may be a part, canonical isoform): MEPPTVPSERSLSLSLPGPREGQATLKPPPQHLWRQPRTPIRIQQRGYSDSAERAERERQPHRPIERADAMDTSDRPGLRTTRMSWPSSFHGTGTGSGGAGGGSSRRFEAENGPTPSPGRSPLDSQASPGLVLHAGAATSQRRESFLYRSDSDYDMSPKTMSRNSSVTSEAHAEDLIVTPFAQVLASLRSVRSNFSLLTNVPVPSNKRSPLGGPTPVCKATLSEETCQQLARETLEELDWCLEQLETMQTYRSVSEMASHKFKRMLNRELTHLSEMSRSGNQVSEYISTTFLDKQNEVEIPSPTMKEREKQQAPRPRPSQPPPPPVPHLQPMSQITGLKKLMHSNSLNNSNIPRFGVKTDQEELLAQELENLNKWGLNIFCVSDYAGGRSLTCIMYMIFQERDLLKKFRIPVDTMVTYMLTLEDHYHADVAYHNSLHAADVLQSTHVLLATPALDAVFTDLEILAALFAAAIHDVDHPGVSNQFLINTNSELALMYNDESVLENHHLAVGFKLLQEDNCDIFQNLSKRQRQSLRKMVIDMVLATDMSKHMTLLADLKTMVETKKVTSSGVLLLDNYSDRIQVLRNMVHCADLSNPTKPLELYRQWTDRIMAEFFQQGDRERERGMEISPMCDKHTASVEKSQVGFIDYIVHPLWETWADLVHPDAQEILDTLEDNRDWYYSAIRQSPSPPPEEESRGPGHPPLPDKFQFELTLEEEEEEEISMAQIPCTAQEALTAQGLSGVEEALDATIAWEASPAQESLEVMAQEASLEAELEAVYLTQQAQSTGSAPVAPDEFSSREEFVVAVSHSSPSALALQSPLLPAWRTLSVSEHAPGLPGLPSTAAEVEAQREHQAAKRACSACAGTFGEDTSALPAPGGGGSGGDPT
How it was run: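 Human PDE4A, common-region construct of spliced variants expressed as GST-fusion in Sf9 cells; values mean ± SEM with n reported.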

[3] = biological target: Voltage-gated inwardly rectifying potassium channel KCNH2 (Homo sapiens, UniProt Q12809)
Voltage-gated inwardly rectifying potassium channel KCNH2, sequence (Q12809 whole entry): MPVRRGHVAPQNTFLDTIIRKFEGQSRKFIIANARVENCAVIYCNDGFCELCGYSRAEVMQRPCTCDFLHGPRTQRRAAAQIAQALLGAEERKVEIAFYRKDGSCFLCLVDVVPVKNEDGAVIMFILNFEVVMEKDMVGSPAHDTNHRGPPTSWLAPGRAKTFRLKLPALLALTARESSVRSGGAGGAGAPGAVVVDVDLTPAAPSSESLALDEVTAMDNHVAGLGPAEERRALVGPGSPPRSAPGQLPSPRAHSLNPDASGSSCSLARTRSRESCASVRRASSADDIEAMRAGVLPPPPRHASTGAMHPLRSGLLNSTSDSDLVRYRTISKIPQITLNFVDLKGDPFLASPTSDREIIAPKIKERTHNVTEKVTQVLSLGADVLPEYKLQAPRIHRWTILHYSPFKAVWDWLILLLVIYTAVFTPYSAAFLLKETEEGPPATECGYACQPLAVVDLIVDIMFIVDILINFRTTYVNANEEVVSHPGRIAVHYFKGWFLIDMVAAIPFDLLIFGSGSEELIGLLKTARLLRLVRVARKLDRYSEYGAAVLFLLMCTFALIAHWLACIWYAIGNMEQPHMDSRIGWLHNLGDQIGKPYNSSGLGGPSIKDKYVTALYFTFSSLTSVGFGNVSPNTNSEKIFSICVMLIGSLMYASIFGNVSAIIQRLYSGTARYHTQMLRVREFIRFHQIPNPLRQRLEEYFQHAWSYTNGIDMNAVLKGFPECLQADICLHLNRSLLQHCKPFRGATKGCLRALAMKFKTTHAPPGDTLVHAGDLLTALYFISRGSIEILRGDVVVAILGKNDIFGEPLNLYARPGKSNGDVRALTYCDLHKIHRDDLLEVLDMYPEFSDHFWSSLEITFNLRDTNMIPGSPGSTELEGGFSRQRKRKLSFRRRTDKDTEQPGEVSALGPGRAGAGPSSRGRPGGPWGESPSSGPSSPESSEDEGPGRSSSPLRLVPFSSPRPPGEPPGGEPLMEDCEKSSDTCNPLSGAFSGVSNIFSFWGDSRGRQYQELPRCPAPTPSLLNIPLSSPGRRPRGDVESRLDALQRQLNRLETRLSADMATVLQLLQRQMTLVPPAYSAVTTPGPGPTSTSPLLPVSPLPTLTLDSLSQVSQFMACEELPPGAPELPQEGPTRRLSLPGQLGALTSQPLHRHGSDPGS

Canis familiaris [4] = assay: Change in QTc were measured at 15 and 30 min after dosing of bolus at 3 mg/kg in dogs; type: functional, Canis lupus familiaris
How it was run: (§1)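 Chloralose-anesthetized mongrel dogs (n = 2 or 3) given iv bolus over 2–5 min as solution in 60–80% PEG-200. QTc recorded at 15 and 30 min postdose as percent change from baseline per dog; values averaged, ΔQTc taken as maximal mean percent change (range given).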

Canis familiaris [5] = assay: Range of plasma concentration measured between 2 and 30 min in dogs after intravenous bolus dosing at 3 mg/kg; type: functional, organism-based; parameters: dose 3 mg/kg; conditions: Canis lupus familiaris
How it was run: (§2)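 Anesthetized mongrel dogs, iv bolus (2–5 min) in 60–80% PEG-200; plasma drug levels measured by HPLC between 2 and 30 min after dosing, reported as range (±0.2 µM); data from n ≥ 2 dogs.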

[6] = In vitro inhibitory activity was determined against human whole blood; type: functional
[7] = Ratio of lowest plasma concentration to measured over 30 min interval to 50% inhibition of LPS-induced TNF alpha production in human whole blood; type: functional
Canis familiaris [8] = assay: Change in QTc were measured at 15 and 30 min after dosing of bolus at 10 mg/kg in dogs; type: functional, Canis lupus familiaris; how it was run: as §1
Canis familiaris [9] = assay: Range of plasma concentration measured between 2 and 30 min in dogs after intravenous bolus dosing at 10 mg/kg; type: functional, organism-based; parameters: dose 10 mg/kg; conditions: Canis lupus familiaris; how it was run: as §2

Row | IC50 ([1]; Homo sapiens, Blood) | IC50 [2] | IC50 [1] | SMILES | Ki [3] | other results
1 | 60 nM | – | – | CC(C)(O)c1ccc(C(CC2=CCC(=O)N=C2)c2ccc(OC(F)F)c(OC3CC3)c2)cn1 (single isomer, unassigned; (+)) | – | –
2 | – | 520 nM | 9010 nM | CC(C)(O)c1ccc(C(Cc2cc[n+]([O-])cc2)c2ccc(OC(F)F)c(OC(F)F)c2)cn1 (stereo in doubt; 2a(+)) | 25400 nM | –
3 | 18000 nM | 38 nM | – | O=c1[nH]c2c(O)ccc(CCNCCS(=O)(=O)CCCOCCc3ccccc3)c2s1 [SIBENADET] | – | –
4 | 160 nM | 2.1 nM | – | CC(O)(c1ccccc1)c1ccc(C(Cc2cc[n+]([O-])cc2)c2ccc(OC(F)F)c(OC(F)F)c2)cn1 (stereo unspecified) | 1180 nM | Change (Canis familiaris [4]): 8.9%; Plasma concentration (Canis familiaris [5]): 5 µM; IC50 [6]: 160 nM; Ratio plasma concentration/IC50 [7]: 12.5
5 | 20 nM | 0.4 nM | – | [O-][n+]1ccc(CC(c2ccc(OC(F)F)c(OC3CC3)c2)c2cnc(C(O)(C(F)(F)F)C(F)(F)F)s2)cc1 (racemic) | – | –
6 | 20 nM | 0.8 nM | – | [O-][n+]1ccc(CC(c2ccc(OC(F)F)c(OC3CCC3)c2)c2cnc(C(O)(C(F)(F)F)C(F)(F)F)s2)cc1 (racemic) | 38100 nM | –
7 | 16200 nM | 4.3 nM | – | COc1ccc([C@H](Cc2ccncc2)c2ccccc2)cc1OC1CCCC1 [CDP840] | – | –
8 | 90 nM | 0.5 nM | – | [O-][n+]1cccc(C[C@@H](c2ccc(OC(F)F)c(OC3CC3)c2)c2cnc(C(O)(C(F)(F)F)C(F)(F)F)s2)c1 | 61400 nM | Change (Canis familiaris [8]): 3%; Plasma concentration (Canis familiaris [9]): 25 µM; IC50 [6]: 90 nM; Ratio plasma concentration/IC50 [7]: 211
9 | 260 nM | 1.6 nM | – | CC(C)(O)c1ccc(C(Cc2cc[n+]([O-])cc2)c2ccc(OC(F)F)c(OC3CCC3)c2)cc1 (racemic) | 22400 nM | –
10 | – | 35 nM | 640 nM | CC(C)(O)c1ccc(C(Cc2cc[n+]([O-])cc2)c2ccc(OC(F)F)c(OC(F)F)c2)cn1 (single isomer, unassigned; (-)) | 22700 nM | –
11 | 90 nM | 0.5 nM | – | CC(C)(O)c1ncc(C(Cc2cc[n+]([O-])cc2)c2ccc(OC(F)F)c(OC3CCC3)c2)s1 (stereo unspecified) | 58400 nM | Change (Canis familiaris [8]): 2.9%; Plasma concentration (Canis familiaris [9]): 10 µM; IC50 [6]: 100 nM; Ratio plasma concentration/IC50 [7]: 40
12 | – | 1.2 nM | 60 nM | CC(C)(O)c1ccc(C(Cc2cc[n+]([O-])cc2)c2ccc(OC(F)F)c(OC3CC3)c2)cn1 (single isomer, unassigned; (+)) | – | –
13 | 120 nM | 1 nM | – | CC(C)(O)c1ccc(C(Cc2cc[n+]([O-])cc2)c2ccc(OC(F)F)c(OC3CCC3)c2)cn1 (stereo unspecified) | 25000 nM | –
14 | 2640 nM | 48 nM | – | [O-][n+]1cccc(C[C@H](c2ccc(OC(F)F)c(OC3CC3)c2)c2cnc(C(O)(C(F)(F)F)C(F)(F)F)s2)c1 | 39000 nM | –
15 | – | 2.1 nM | 200 nM | CC(C)(O)c1ccc(C(Cc2ccc[n+]([O-])c2)c2ccc(OC(F)F)c(OC3CC3)c2)cn1 (single isomer, unassigned; (+)2d) | 42200 nM | –
16 | – | 334 nM | 17900 nM | CC(C)(O)c1ccc(C(Cc2ccc[n+]([O-])c2)c2ccc(OC(F)F)c(OC3CC3)c2)cn1 (single isomer, unassigned; (-)2d) | 44700 nM | –
17 | – | 55 nM | 3520 nM | CC(C)(O)c1ccc(C(Cc2cc[n+]([O-])cc2)c2ccc(OC(F)F)c(OC3CC3)c2)cn1 (single isomer, unassigned; (-)) | – | –
